In the library only some 2.3% were active in any assay of this set; here they are far more common.
TRPC6 activator – mouse TRPC6 channel activators, primary screen, cell-based, HEK293, membrane potential dye. Short transient receptor potential channel 6 (Mus musculus), Q61143. HEK293-TRPC6 membrane potential dye fluorescence; hits give high values. B-score at 10 µM. 310,000 compounds, 0.13% hits. AID 2550, 2010;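 active = B-score of the integrated fluorescence ratio above library mean plus 3 SD, and starting fluorescence ratio within library mean plus 5 SD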;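 note: higher score means more depolarization so channel activation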
TRPC4 agonist – activators of mouse TRPC4 channel, primary screen, Fluo4 calcium, HEK293 TRPC4beta/mu-opioid cells | Fluo4 calcium fluorescence; hits give high values | 310,000 compounds, 0.49% hits | B-score at 10 µM;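 active = B-score above 5 SD of library B-scores, and initial fluorescence ratio not above library mean plus 5 SD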;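 note: positive B-score marks a calcium rise read as TRPC4 activation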
Target sequence (Q9QUQ5 whole entry, looked up): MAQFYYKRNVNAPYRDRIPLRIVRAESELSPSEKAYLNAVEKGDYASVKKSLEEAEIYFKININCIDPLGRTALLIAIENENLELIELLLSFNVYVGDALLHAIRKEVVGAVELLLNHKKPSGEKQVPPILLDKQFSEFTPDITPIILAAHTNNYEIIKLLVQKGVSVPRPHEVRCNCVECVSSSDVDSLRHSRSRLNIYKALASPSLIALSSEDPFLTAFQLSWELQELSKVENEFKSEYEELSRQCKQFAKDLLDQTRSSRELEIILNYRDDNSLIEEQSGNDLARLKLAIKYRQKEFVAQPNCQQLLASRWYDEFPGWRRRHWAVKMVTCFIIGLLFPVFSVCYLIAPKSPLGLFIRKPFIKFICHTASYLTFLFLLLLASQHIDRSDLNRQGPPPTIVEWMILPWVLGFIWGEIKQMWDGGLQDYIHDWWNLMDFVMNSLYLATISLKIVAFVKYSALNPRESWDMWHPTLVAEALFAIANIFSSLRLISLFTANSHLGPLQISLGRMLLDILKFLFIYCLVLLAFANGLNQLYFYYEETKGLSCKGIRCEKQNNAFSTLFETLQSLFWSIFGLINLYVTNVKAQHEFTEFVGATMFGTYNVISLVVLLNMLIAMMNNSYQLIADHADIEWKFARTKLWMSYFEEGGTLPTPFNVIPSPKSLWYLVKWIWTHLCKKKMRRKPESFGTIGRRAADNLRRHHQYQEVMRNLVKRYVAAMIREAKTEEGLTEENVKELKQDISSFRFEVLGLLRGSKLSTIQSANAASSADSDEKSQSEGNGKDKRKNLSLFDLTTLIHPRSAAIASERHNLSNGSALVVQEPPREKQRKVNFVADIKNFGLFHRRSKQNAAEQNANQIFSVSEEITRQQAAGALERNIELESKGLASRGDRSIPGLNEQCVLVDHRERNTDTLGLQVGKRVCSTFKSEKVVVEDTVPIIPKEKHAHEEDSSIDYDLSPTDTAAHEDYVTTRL
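System: HEK293 cells stably co-expressing mouse TRPC4beta and mu-opioid receptor; Schedule: Fluo4 dye loading 45 min at room temperature, 110 s recording; Detection: Fluo4 fluorescence, kinetic; Evaluation: B-scored integrated calcium fluorescence ratio; Controls: buffer (low) and maximal DAMGO (high).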
TRPC4 PAM – positive allosteric modulators of TRPC4, primary screen, cell-based, mouse TRPC4beta, HEK293 mu-opioid, Fluo-4 calcium | AID 2227, 2009 | Short transient receptor potential channel 4 (Mus musculus), Q9QUQ5 | B-score at 10 µM | DAMGO EC20, Fluo-4 Ca2+ flux; hits give high values | 310,000 compounds, 0.42% hits;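 active = B-score of calcium response area above 5 SD of library B-scores, with initial fluorescence ratio within 5 SD of library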;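 note: B-score of integrated fluorescence ratio over time as area under calcium response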
TRPC4 inh – inhibitors of mouse TRPC4 channel, primary screen, Fluo4 calcium, HEK293 TRPC4beta/mu-opioid cells | Short transient receptor potential channel 4 (Mus musculus), Q9QUQ5 | DAMGO-evoked Fluo4 calcium flux; hits give low values | B-score at 10 µM | 300,000 compounds, 0.39% hits | AID 2247, 2010;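 active = B-score over 3 SD under the library average, no early fluorescence shift, positive overall ratio signal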
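Assay system – HEK293 line stably carrying TRPC4beta and mu-opioid receptor · Doses – single dose · Detection – Fluo4 calcium-dye fluorescence, kinetic read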
TRPC6 inh – mouse TRPC6 channel inhibitors, primary screen, cell-based, HEK293, membrane potential dye. Short transient receptor potential channel 6 (Mus musculus), Q61143. ACh-evoked depolarization; hits give low values. B-score at 10 µM. 310,000 compounds, 1.1% hits;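 active = B-score under library mean minus 3 SD, initial fluorescence not abnormally high, positive integrated signal ratio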;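 note: B-score derived from integrated fluorescence ratio over the kinetic read; more negative B-score means stronger inhibition of depolarization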
TRPC4 sel inh 2 – second selectivity test of TRPC6 inhibitors: effect on mouse TRPC4 | inhibition, % at 10 µM | 920 compounds, 42% hits | shares compounds with TRPC6 inh | HEK293 TRPC4/MOR, membrane potential dye fluorescence; channel activated by saturating DAMGO dose | AID 2776;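 active = compounds whose fluorescence signal differed from control wells by over 3 SD, either direction, in both duplicate plates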
TRPC4 spec – mouse TRPC4 modulation by TRPC6 hits, confirmation, selectivity assay for TRPC6 inhibitor project, cell-based, HEK293 TRPC4/mu-opioid, membrane potential dye; 920 compounds, 61% hits; membrane potential fluorescence; shares compounds with TRPC6 inh; AID 2777, 2010; activity change, negative = inhibition, % at 10 µM;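 active = rise or fall in signal beyond 3 SD of buffer-only wells in both replicate plates, either sign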;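 note: integrated kinetic ratio of fluorescence range over baseline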
HEK293 MPD ctr 2-1 – nonspecific membrane potential effects, parental HEK293, confirmation, counter-screen for TRPC6 inhibitor project, cell-based, second counter screen. shares compounds with TRPC6 inh. parental HEK293 membrane potential dye fluorescence; maximal acetylcholine challenge after compound addition. signal change vs control, % at 10 µM. 920 compounds, 31% hits. AID 2779, 2010;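 active = membrane potential signal moving either way by over 3 SD of the maximum-effect control, in both duplicate plates, meaning non-specific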
HEK293 MPD ctr-1 – membrane potential modulation in parental HEK293, confirmation, counter-screen for TRPC6 inhibitor project, cell-based | shares compounds with TRPC6 inh | parental HEK293 membrane potential dye fluorescence | membrane potential signal change, % at 10 µM | 920 compounds, 60% hits | AID 2780, 2010;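 active = membrane potential signal shifting up or down by more than 3 SD of buffer-only wells, on both duplicate plates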
HEK293 MPD ctr-2 – parental HEK293 membrane potential modulation, confirmation, counter-screen for TRPC6 modulator project, cell-based | 2,400 compounds, 51% hits | shares compounds with TRPC6 inh | membrane potential signal change, % at 10 µM | membrane potential dye fluorescence | AID 488924, 2010;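 active = membrane potential signal moves up or down beyond 5 SD from buffer-only wells, on both duplicate plates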
HEK293 MPD ctr 2-2 – second counter-screen for TRPC6 modulators: effect in parental HEK293 cells | shares compounds with TRPC6 inh | membrane potential dye fluorescence; after compound, maximal acetylcholine stimulation | inhibition, % at 10 µM | 2,400 compounds, 14% hits | AID 488926;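 active = membrane potential signal drops by more than 5 SD from the mean control signal, in both duplicate plates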;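 note: plate controls were acetylcholine ECmax control wells for no effect and buffer only wells for full effect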
TRPC4/MOR mod – TRPC4 modulation by TRPC6 hit compounds, confirmation, selectivity assay for TRPC6 modulator project, cell-based, HEK293 TRPC4/mu-opioid, membrane potential dye, mouse; membrane potential fluorescence; shares compounds with TRPC6 inh; percent change from control (negative = decrease, positive = increase), % at 10 µM; 2,400 compounds, 69% hits; AID 488927, 2010;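 active = membrane potential signal moved up or down beyond 5 SD of buffer control wells, in both duplicate plates, actives on both sides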;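 note: plate controls were assay buffer wells for no effect and DAMGO maximal-effect wells for full effect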
TRPC4/MOR inh 2 – second selectivity test of TRPC6 modulators against mouse TRPC4. shares compounds with TRPC6 inh. HEK293 TRPC4/mu-opioid, membrane potential dye fluorescence; stimulated with maximal-effect DAMGO. inhibition, % at 10 µM. 2,400 compounds, 55% hits;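 active = drop in membrane potential signal beyond 5 SD of the control wells in both duplicate plates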;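 note: TRPC4 counter screen for TRPC6 hits run under conditions tuned for TRPC6 not TRPC4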
TRPC6 inh conf – mouse TRPC6 channel inhibitors, confirmation, HEK293 cells, membrane potential dye, duplicate; AID 488960, 2010; inhibition, % at 10 µM; 3,300 compounds, 43% hits; shares compounds with TRPC6 inh; ACh-evoked depolarization;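 active = fluorescence ratio falls more than 5 SD below the full-stimulation control mean, in both duplicate runs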;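 note: integrated fluorescence ratio of peak minus minimum over baseline after agonist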
TRPC6 act confirm – mouse TRPC6 channel activators, confirmation, HEK293 cells, membrane potential dye, duplicate | activation, % at 10 µM | HEK293-TRPC6 membrane potential dye fluorescence, FDSS | AID 488961, 2010 | 2,800 compounds, 11% hits | shares compounds with TRPC6 inh;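 active = ratio signal rise beyond 5 SD above unstimulated control wells' mean, seen in both duplicate runs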;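 note: plate controls were buffer EC0 wells for no effect and acetylcholine ECmax response for full effect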
Numbers without * were called inactive.

For O=C(c1ccc(C(=O)N2CCCc3ccccc32)s1)N1CCCc2ccccc21 the results were TRPC6 activator inactive, TRPC4 agonist inactive, TRPC4 PAM inactive, TRPC4 inh inactive, TRPC6 inh -6.6*, TRPC4 sel inh 2 inactive, TRPC4 spec 3.9%*, HEK293 MPD ctr 2-1 inactive, HEK293 MPD ctr-1 3.6%* and TRPC6 inh conf inactive.
`CCN(CC)C(=O)N1c2ccccc2CC(N(CC)CC)c2ccccc21` (stereo not drawn) gave TRPC6 activator inactive, TRPC4 agonist inactive, TRPC4 PAM inactive, TRPC4 inh inactive, TRPC6 inh -5.2*, HEK293 MPD ctr-2 220%*, HEK293 MPD ctr 2-2 inactive, TRPC4/MOR mod 39%*, TRPC4/MOR inh 2 inactive and TRPC6 inh conf inactive.
Cc1cccc(/C=N/NC(=O)c2cccc([N+](=O)[O-])c2)n1 was read as TRPC6 activator inactive, TRPC4 agonist inactive, TRPC4 PAM inactive, TRPC4 inh inactive and TRPC6 inh inactive.
For Cc1c(/C=N/Nc2nc3ccccc3[nH]2)c2ccccc2n1C the results were TRPC6 activator inactive, TRPC4 agonist inactive, TRPC4 PAM inactive, TRPC4 inh inactive, TRPC6 inh -15*, HEK293 MPD ctr-2 -192%*, HEK293 MPD ctr 2-2 74%*, TRPC4/MOR mod -40%*, TRPC4/MOR inh 2 97%*, TRPC6 inh conf 68%* and TRPC6 act confirm inactive.
N#C/C(=C/c1ccc(N2CCOCC2)o1)c1ccc(Br)cc1 was read as TRPC6 activator 25*, TRPC4 agonist inactive, TRPC4 PAM inactive, TRPC4 inh inactive, TRPC6 inh inactive, HEK293 MPD ctr-2 568%*, HEK293 MPD ctr 2-2 inactive, TRPC4/MOR mod 152%*, TRPC4/MOR inh 2 inactive, TRPC6 inh conf inactive and TRPC6 act confirm 116%*.
`COc1cccc2sc(N(CCN(C)C)C(=O)c3ccc4c(c3)CCCC4)nc12` gave TRPC6 activator inactive, TRPC4 agonist inactive, TRPC4 PAM inactive, TRPC4 inh inactive, TRPC6 inh -6.4*, HEK293 MPD ctr-2 -111%*, HEK293 MPD ctr 2-2 98%*, TRPC4/MOR mod -34%*, TRPC4/MOR inh 2 94%*, TRPC6 inh conf 86%* and TRPC6 act confirm inactive.
`Cc1ccc(-c2csc(N(CCCN3CCOCC3)C(=O)c3ccco3)n2)cc1` gave TRPC6 activator inactive, TRPC4 agonist inactive, TRPC4 PAM inactive, TRPC4 inh inactive and TRPC6 inh inactive.
N=C1SCC(=O)N1c1ncc(Cc2ccc(F)cc2)s1 was read as TRPC6 activator inactive, TRPC4 agonist inactive, TRPC4 PAM inactive, TRPC4 inh inactive and TRPC6 inh inactive.
COc1ccc(S(=O)(=O)NCCN2CCOCC2)c(C)c1C was read as TRPC6 activator inactive, TRPC4 agonist inactive, TRPC4 PAM inactive, TRPC4 inh inactive and TRPC6 inh inactive.
For COc1ccc(N/C(N)=N/c2nc(C)cc(C)n2)c(OC)c1 the results were TRPC6 activator inactive, TRPC4 agonist inactive, TRPC4 PAM inactive, TRPC4 inh inactive, TRPC6 inh -5.1*, HEK293 MPD ctr-2 -86%*, HEK293 MPD ctr 2-2 inactive, TRPC4/MOR mod -12%*, TRPC4/MOR inh 2 inactive, TRPC6 inh conf inactive and TRPC6 act confirm inactive.
CCc1[nH]nc(C(=O)N2CCCC(C(=O)c3cccc(C(F)(F)F)c3)C2)c1C (stereo not drawn) was read as TRPC6 activator inactive, TRPC4 agonist inactive, TRPC4 PAM inactive, TRPC4 inh inactive and TRPC6 inh inactive.
`COc1ccc(-c2cc(C#N)nc(N3CCN(C)CC3)n2)cc1` gave TRPC6 activator inactive, TRPC4 agonist inactive, TRPC4 PAM inactive, TRPC4 inh inactive and TRPC6 inh inactive.
`Cc1ccc(OCCCCCCN2CCNCC2)c(Br)c1` gave TRPC6 activator inactive, TRPC4 agonist inactive, TRPC4 PAM inactive, TRPC4 inh inactive, TRPC6 inh -9*, TRPC4 sel inh 2 52%*, TRPC4 spec 1.3%*, HEK293 MPD ctr 2-1 inactive, HEK293 MPD ctr-1 6.4%*, TRPC6 inh conf 70%* and TRPC6 act confirm inactive.

From PubChem
